We go through 11 molecules from article PMC9926453 (Medicinal Chemistry Research, 2023).

What all share (type): cell-based
The test system of series [1] is MDA-MB-231 breast cancer cells. The series can be described thus: MTT antiproliferative assay, MDA-MB-231. The conditions noted are these: Homo sapiens, MDA-MB-231, 24 h, read-out: Antiproliferative activity (IC50) MDA-MB-231. The method, boiled down:
(§1)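 Cells were seeded at 2×10^3 per well and left to adhere for 24 h. Test compound was then added at 0–100 µM final, and cells were incubated for 24 h at 37 °C. MTT was added for 4 h, […]. Absorbance was read at 540 nm and growth compared with untreated cells. IC50 was taken from a dose-response curve.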
A general note: Tetrazolium dyes change colour on reduction, which living cells bring about.

Series [2] concerns MCF-7 breast cancer cells. Description: MTT antiproliferative assay, MCF-7. The conditions noted are these: Homo sapiens, MCF7, 24 h, read-out: Antiproliferative activity (IC50) MCF-7. The method, boiled down: (§2)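 Cells seeded at 2×10^3 per well and left 24 h to adhere, then exposed to test compound (0–100 µM, final) for 24 h at 37 °C. MTT added for 4 h, a second MTT addition followed by overnight incubation, and absorbance read at 540 nm. Growth compared with untreated cells; IC50 derived from dose-response curves.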

Series [3] in a line: MTT cytotoxicity towards normal breast cells. The conditions noted are these: human, MCF-10A normal breast cells.
Series [4] relates to normal MCF-10A breast cells. The series can be described thus: MTT cytotoxicity towards normal breast cells. The conditions noted are these: SI: IC50(MCF-10A)/IC50(MCF-7) or IC50(MCF-10A)/IC50(MDA-MB-231).
The test system of series [5] is MDA-MB-231/ADR breast cancer cells. Description: MTT antiproliferative assay, MDA-MB-231/ADR. The conditions noted are these: Homo sapiens, MDA-MB-231, 24 h, read-out: Antiproliferative activity (IC50) MDA-MB-231/ADR. Put shortly: as §1
Series [6] has as its system MCF-7, MDA-MB-231, MCF-7/ADR and MDA-MB-231/ADR breast cancer cell lines. Description: MTT antiproliferative assay, the four breast cancer cell lines taken together. The conditions noted are these: Homo sapiens, read-out: IC50 range over the four breast cancer cell lines. Put shortly:
as §2

With `COc1cccc2c1C(=O)c1c(O)c3c(c(O)c1C2=O)C[C@@](O)(C(=O)CO)C[C@@H]3O[C@H]1C[C@H](N)[C@H](O)[C@H](C)O1` [ADR, Adriamycin, reference compound], the IC50 is 3.38 µM in series [1], 18.9 µM in series [2] and > 100 µM in series [5]. In series [3], the IC50 at 24 h came to 68.8 µM. Also, the “Selectivity index (SI)” value in series [4] is 3.64.
Consider `CCON=C1C(=O)N(CCCC(=O)OC2O[C@@H]3O[C@@]4(C)CC[C@H]5[C@H](C)CC[C@@H]([C@H]2C)[C@@]35OO4)c2ccccc21` (stereo partly drawn) [Hybrid 5b, (3R,5aS,6R,8aS,9R,12R,12aR)-3,6,9-trimethyldecahydro-12H-3,12-epoxy[1,2]dioxepino[4,3-i]isochromen-10-yl 4-(3-(ethoxyimino)-2-oxoindolin-1-yl)butanoate], for which the IC50 in series [1] stood at 15.1 µM; in series [2], 1.27 µM; in series [5], 26.8 µM. Further, the IC50 at 24 h in series [3] is > 100 µM. Further, in series [4], the “Selectivity index (SI)” value is given as >78.74.
In the same order, the values of `CCON=C1C(=O)N(CCCC(=O)OC2O[C@@H]3O[C@@]4(C)CC[C@H]5[C@H](C)CC[C@@H]([C@H]2C)[C@@]35OO4)c2ccc(F)cc21` (stereo partly drawn) [Hybrid 5e, (3R,5aS,6R,8aS,9R,12R,12aR)-3,6,9-trimethyldecahydro-12H-3,12-epoxy[1,2]dioxepino[4,3-i]isochromen-10-yl 4-(3-(ethoxyimino)-5-fluoro-2-oxoindolin-1-yl)butanoate] are 8.12 µM, 15.9 µM, > 100 µM, > 100 µM and >6.29.
In the same order, the values of `CON=C1C(=O)N(CCCC(=O)OC2O[C@@H]3O[C@@]4(C)CC[C@H]5[C@H](C)CC[C@@H]([C@H]2C)[C@@]35OO4)c2ccccc21` (stereo partly drawn) [Hybrid 5a, (3R,5aS,6R,8aS,9R,12R,12aR)-3,6,9-trimethyldecahydro-12H-3,12-epoxy[1,2]dioxepino[4,3-i]isochromen-10-yl 4-(3-(methoxyimino)-2-oxoindolin-1-yl)butanoate] are > 100 µM, 19.1 µM, 52.2 µM, > 100 µM and >5.23.
In the same order, the values of `C[C@@H]1CC[C@H]2[C@@H](C)C(OC(=O)CCCN3C(=O)C(=O)c4ccccc43)O[C@@H]3O[C@@]4(C)CC[C@@H]1[C@]32OO4` (stereo partly drawn) [Hybrid 4a, (3R,5aS,6R,8aS,9R,12R,12aR)-3,6,9-trimethyldecahydro-12H-3,12-epoxy[1,2]dioxepino[4,3-i]isochromen-10-yl 4-(2,3-dioxoindolin-1-yl)butanoate] are 14.9 µM, 13.6 µM, 49.6 µM, > 100 µM and >7.33.
For the molecule `CON=C1C(=O)N(CCCC(=O)OC2O[C@@H]3O[C@@]4(C)CC[C@H]5[C@H](C)CC[C@@H]([C@H]2C)[C@@]35OO4)c2ccc(F)cc21` (stereo partly drawn) [Hybrid 5d, (3R,5aS,6R,8aS,9R,12R,12aR)-3,6,9-trimethyldecahydro-12H-3,12-epoxy[1,2]dioxepino[4,3-i]isochromen-10-yl 4-(3-(methoxyimino)-5-fluoro-2-oxoindolin-1-yl)butanoate], the IC50 in series [1] is > 100 µM; in series [2] it was 6.07 µM; in series [5], > 100 µM. Further, the IC50 at 24 h in series [3] is > 100 µM.
In the case of `C[C@H]1[C@@H](O)O[C@@H]2O[C@@]3(C)CC[C@H]4[C@H](C)CC[C@@H]1[C@@]24OO3` [DHA, Dihydroartemisinin, reference compound], the IC50 in series [1] is 48.8 µM; in series [2], 28.3 µM; in series [6] it was 14.8 to 82.8 µM; in series [5], 82.8 µM. Besides, the IC50 at 24 h in series [3] was > 100 µM. Also, the “Selectivity index (SI)” value in series [4] is >3.53.
As to `C[C@@H]1CC[C@H]2[C@@H](C)C(OC(=O)CCCN3C(=O)C(=NOCc4ccccc4)c4cc(F)ccc43)O[C@@H]3O[C@@]4(C)CC[C@@H]1[C@]32OO4` (stereo partly drawn) [Hybrid 5f, (3R,5aS,6R,8aS,9R,12R,12aR)-3,6,9-trimethyldecahydro-12H-3,12-epoxy[1,2]dioxepino[4,3-i]isochromen-10-yl 4-(3-((benzyloxy)imino)-5-fluoro-2-oxoindolin-1-yl)butanoate], the IC50 in series [1] is > 100 µM; in series [2] it was 18.3 µM; in series [5], > 100 µM. The IC50 at 24 h in series [3] was > 100 µM. For the same molecule, in series [4], the “Selectivity index (SI)” value is >5.46.
For the molecule `C[C@@H]1CC[C@H]2[C@@H](C)C(OC(=O)CCCN3C(=O)C(=O)c4cc(F)ccc43)O[C@@H]3O[C@@]4(C)CC[C@@H]1[C@]32OO4` (stereo partly drawn) [Hybrid 4b, (3R,5aS,6R,8aS,9R,12R,12aR)-3,6,9-trimethyldecahydro-12H-3,12-epoxy[1,2]dioxepino[4,3-i]isochromen-10-yl 4-(5-fluoro-2,3-dioxoindolin-1-yl)butanoate], the IC50 was 50 µM in series [1], 13.1 µM in series [2] and > 100 µM in series [5]. Besides, the IC50 at 24 h in series [3] is > 100 µM. In series [4], the “Selectivity index (SI)” value is recorded as >7.62.
As for `COc1ccc2c(c1)C(=O)C(=O)N2CCCC(=O)OC1O[C@@H]2O[C@@]3(C)CC[C@H]4[C@H](C)CC[C@@H]([C@H]1C)[C@@]24OO3` (stereo partly drawn) [Hybrid 4d, (3R,5aS,6R,8aS,9R,12R,12aR)-3,6,9-trimethyldecahydro-12H-3,12-epoxy[1,2]dioxepino[4,3-i]isochromen-10-yl 4-(5-methoxy-2,3-dioxoindolin-1-yl)butanoate], the IC50 worked out at 15.1 µM in series [1], 18.1 µM in series [2] and 20.1 µM in series [5]. Also, the IC50 at 24 h in series [3] was > 100 µM. Besides, the “Selectivity index (SI)” value in series [4] is given as >5.52.
With `C[C@@H]1CC[C@H]2[C@@H](C)C(=O)O[C@@H]3O[C@@]4(C)CC[C@@H]1[C@]32OO4` [ART, Artemisinin, reference compound], the IC50 in series [1], in series [2], in series [6] and in series [5] was > 100 µM throughout. Further, the IC50 at 24 h in series [3] is > 100 µM.
